Experiments:
[1] = molecular target: T1, Delta-type opioid receptor (Homo sapiens, UniProt P41143); test: Displacement of [3H]DPDPE from human delta opioid receptor expressed in CHO cell membrane measured after 90 mins by liquid scintillation counting method; assay type: cell membranes
Method in brief: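 Membranes (7 μg protein) were added and incubated 90 min at room temperature in 50 mM Tris HCl, 10 mM MgCl2, 1 mM EDTA, pH 7.4. Samples were filtered on GF-B, washed 4× with ice-cold 50 mM Tris HCl, and counted by scintillation. Points were run in duplicate.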

Mu-type opioid receptor [2] = molecular target: T2, Mu-type opioid receptor (Homo sapiens, UniProt P35372); test: Displacement of [3H]DAMGO from human mu opioid receptor expressed in CHO cell membrane incubated for 90 mins by liquid scintillation counting method; assay type: cell membranes
T2 sequence (P35372 whole entry): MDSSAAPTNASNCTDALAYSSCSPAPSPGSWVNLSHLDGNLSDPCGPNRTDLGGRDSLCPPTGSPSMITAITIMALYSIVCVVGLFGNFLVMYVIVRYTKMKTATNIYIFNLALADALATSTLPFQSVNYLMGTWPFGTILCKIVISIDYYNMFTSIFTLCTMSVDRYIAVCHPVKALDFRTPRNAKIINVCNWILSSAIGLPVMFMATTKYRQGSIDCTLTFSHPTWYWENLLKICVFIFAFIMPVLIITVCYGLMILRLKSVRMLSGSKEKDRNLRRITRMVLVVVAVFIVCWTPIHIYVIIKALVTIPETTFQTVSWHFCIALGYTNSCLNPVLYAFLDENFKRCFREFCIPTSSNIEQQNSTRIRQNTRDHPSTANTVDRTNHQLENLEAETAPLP

Homo sapiens = species on record: Homo sapiens; test: Selectivity ratio, ratio of Ki for displacement of [3H]DAMGO from human mu opioid receptor expressed in CHO cell membrane to Ki for displacement of [3H]DPDPE from human delta opioid receptor expressed in CHO cell membrane; assay type: cell membranes
[3] = molecular target: Delta-type opioid receptor (Mus musculus, UniProt P32300); test: Agonist activity at FLAG-tagged mouse delta opioid receptor expressed in human HEK293 cells assessed as inhibition of forskolin stimulated cAMP production preincubated for 20 mins followed by forskolin stimulation and measured after 15 mins by GloSensor assay; assay type: functional, cell-based
Delta-type opioid receptor (Mus musculus, UniProt P32300), sequence (P32300 whole entry): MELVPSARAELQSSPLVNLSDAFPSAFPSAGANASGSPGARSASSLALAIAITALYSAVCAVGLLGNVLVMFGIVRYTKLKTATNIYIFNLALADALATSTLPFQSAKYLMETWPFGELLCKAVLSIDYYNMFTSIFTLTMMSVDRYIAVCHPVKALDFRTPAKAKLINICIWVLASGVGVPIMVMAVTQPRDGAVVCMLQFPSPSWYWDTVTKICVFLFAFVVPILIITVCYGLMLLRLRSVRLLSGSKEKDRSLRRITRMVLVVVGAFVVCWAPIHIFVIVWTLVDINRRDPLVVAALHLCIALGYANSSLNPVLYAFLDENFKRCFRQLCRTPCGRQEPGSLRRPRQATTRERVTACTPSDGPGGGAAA
Method in brief: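 HEK293 cells transiently transfected 1:3 with FLAG-mouse δOR or HA-mouse μOR plus pGloSensor22F-cAMP; used two days later at 20,000 cells/well. GloSensor reagent (2% final) applied 90 min at room temperature, then drug 20 min, then forskolin (30 μM final) 15 min, all at room temperature. Luminescence read; triplicates; pIC50 from nonlinear regression.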

[4] = molecular target: T1, Delta-type opioid receptor; test: Agonist activity at human delta opioid receptor expressed in CHO cells co-expressing beta-arrestin2 assessed as beta-arrestin2 recruitment measured after 90 mins by PathHunter assay; assay type: functional, cell-based
Method in brief: (§1)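 PathHunter CHO cells expressing human δOR and β-arrestin 2 were plated at 2,500 cells/well one day before use. Drug was applied for 90 min at 37 °C/5% CO2, followed by PathHunter assay buffer for 60 min at room temperature. Luminescence was read. Points were run in duplicate, and pEC50 was obtained by nonlinear regression; values are means ± SEM.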

[5] = molecular target: T1, Delta-type opioid receptor; test: Agonist activity at human delta opioid receptor expressed in CHO cells co-expressing beta-arrestin2 assessed as beta-arrestin2 recruitment by measuring maximum efficacy measured after 90 mins by PathHunter assay; assay type: functional, cell-based; settings: filed as agonist; method in brief: as §1
Mu-type opioid receptor [6] = molecular target: Mu-type opioid receptor (Mus musculus, UniProt P42866); test: Agonist activity at FLAG-tagged mouse mu opioid receptor expressed in human HEK293 cells assessed as inhibition of forskolin stimulated cAMP production preincubated for 20 mins followed by forskolin stimulation and measured after 15 mins by GloSensor assay; assay type: functional, cell-based
Mu-type opioid receptor (Mus musculus, UniProt P42866), sequence (P42866 whole entry): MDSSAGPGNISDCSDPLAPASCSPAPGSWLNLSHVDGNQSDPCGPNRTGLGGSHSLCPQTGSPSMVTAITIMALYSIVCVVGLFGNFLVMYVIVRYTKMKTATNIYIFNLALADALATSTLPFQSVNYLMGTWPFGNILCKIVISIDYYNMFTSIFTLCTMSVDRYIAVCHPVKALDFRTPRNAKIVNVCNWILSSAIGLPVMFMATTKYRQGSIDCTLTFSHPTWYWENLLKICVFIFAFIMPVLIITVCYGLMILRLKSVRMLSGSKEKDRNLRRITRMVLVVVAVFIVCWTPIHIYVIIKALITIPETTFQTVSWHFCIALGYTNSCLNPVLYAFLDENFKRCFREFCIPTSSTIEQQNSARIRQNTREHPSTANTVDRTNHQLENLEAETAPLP

Mu-type opioid receptor [7] = molecular target: T2, Mu-type opioid receptor; test: Agonist activity at human mu opioid receptor expressed in CHO cells co-expressing beta-arrestin2 assessed as beta-arrestin2 recruitment measured after 90 mins by PathHunter assay; assay type: functional, cell-based

T1 sequence (P41143 whole entry): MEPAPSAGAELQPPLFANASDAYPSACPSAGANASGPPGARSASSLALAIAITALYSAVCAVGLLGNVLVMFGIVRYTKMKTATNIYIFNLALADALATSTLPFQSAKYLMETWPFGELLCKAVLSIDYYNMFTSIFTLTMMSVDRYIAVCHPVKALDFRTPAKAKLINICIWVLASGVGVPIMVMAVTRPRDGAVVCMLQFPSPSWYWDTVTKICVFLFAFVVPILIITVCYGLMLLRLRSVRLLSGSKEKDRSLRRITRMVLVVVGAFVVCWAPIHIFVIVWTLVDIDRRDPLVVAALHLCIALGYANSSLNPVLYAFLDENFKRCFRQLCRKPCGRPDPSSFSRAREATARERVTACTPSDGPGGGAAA

Row | Structure (SMILES) | Ki [1] [nM] | Ki (Mu-type opioid receptor [2]) [nM] | Ratio Ki (Homo sapiens) | IC50 [3] [nM] | EC50 [4] [nM] | Emax [5] [%] | IC50 (Mu-type opioid receptor [6]) [nM] | EC50 (Mu-type opioid receptor [7]) [µM]
1 | CNC(=O)[C@H](CC(C)C)NC(=O)[C@H](Cc1ccccc1)NC(=O)CNC(=O)C/C=C(\F)[C@@H](N)Cc1ccc(O)cc1 | 55.9 | 9.92 | 0.2 | 50.2 | 667 | 90 | 42.7 | 7.21
2 | CC(C)C[C@H](NC(=O)[C@H](Cc1ccccc1)NC(=O)CNC(=O)C/C=C(\F)[C@@H](N)Cc1ccc(O)cc1)C(=O)O | – | – | – | 33.7 | – | 102 | 363 | –
3 | CC(C)C[C@H](NC(=O)[C@H](Cc1ccccc1)NC(=O)CNC(=O)C/C=C(\F)[C@@H](N)Cc1ccc(O)cc1)C(N)=O | 94.4 | 7.07 | 0.1 | 46.6 | 959 | 84 | 186 | 2.64
4 | CC(C)C[C@H](NC(=O)[C@H](Cc1ccccc1)NC(=O)CNC(=O)C/C=C(\F)[C@@H](N)Cc1ccc(O)cc1)C(=O)N(C)C | 255 | 85.4 | 0.3 | 425 | 3820 | 63 | 1000 | 17.6
5 | CCNC(=O)[C@H](CC(C)C)NC(=O)[C@H](Cc1ccccc1)NC(=O)CNC(=O)C/C=C(\F)[C@@H](N)Cc1ccc(O)cc1 | 54.7 | 20 | 0.4 | 66.2 | 695 | 70 | 178 | 2.26
6 | CC(C)C[C@H](NC(=O)[C@H](Cc1ccccc1)NC(=O)CNC(=O)C/C=C(\F)[C@@H](N)Cc1ccc(O)cc1)C(=O)NC1CC1 | 104 | 26.1 | 0.3 | 152 | 693 | 69 | 126 | 4.26

From ChEMBL document CHEMBL5107935, “Modulating β-arrestin 2 recruitment at the δ- and μ-opioid receptors using peptidomimetic ligands” (RSC Med Chem, 2021)
